# Residue numbers refer to the chain shown, from its start.
# B1: Beta-lactamase SHV-1 (Klebsiella pneumoniae), P0AD64 (protein)
# chain: MRYIRLCIISLLATLPLAVHASPQPLEQIKLSESQLSGRVGMIEMDLASGRTLTAWRADERFPMMSTFKVVLCGAVLARVDAGDEQLERKIHYRQQDLVDYSPVSEKHLADGMTVGELCAAAITMSDNSAANLLLATVGGPAGLTAFLRQIGDNVTRLDRWETELNEALPGDARDTTTPASMAATLRKLLTSQRLSARSQRQLLQWMVDDRVAGPLIRSVLPAGWFIADKTGAGERGARGIVALLGPNNKAERIVVIYLRDTPASMAERNQQIAGIGAALIEHWQR
# B2: Beta-lactamase SHV-72 (Klebsiella pneumoniae), A0ZX81 (protein)
# chain: B1 chain with I4F, A142V, K230R
# Key:
# Escherichia coli [1] = experiment: Antibacterial activity against Escherichia coli DH5alpha expressing Klebsiella pneumoniae beta-lactamase SHV-1 by agar dilution method; format: functional
# Klebsiella pneumoniae [2] = experiment: Antibacterial activity against Klebsiella pneumoniae INSRA1229 harboring SHV-72 Ile8Phe, Ala146Val, and Lys234Arg mutations by agar dilution method
# Escherichia coli [3] = experiment: Antibacterial activity against Escherichia coli DH5alpha with deltaampC by agar dilution method; format: functional
# Escherichia coli [4] = experiment: Antibacterial activity against Escherichia coli DH5alpha expressing Klebsiella pneumoniae beta-lactamase SHV-72 by agar dilution method; format: functional
# Klebsiella pneumoniae [5] = experiment: Antibacterial activity against Klebsiella pneumoniae INSRA1229 harboring SHV-72 Ile8Phe, Ala146Val, and Lys234Arg mutations in presence of 4 ug/ml Tazobactam; format: functional
# Escherichia coli [6] = experiment: Antibacterial activity against Escherichia coli DH5alpha expressing Klebsiella pneumoniae beta-lactamase SHV-1 by agar dilution method in presence of 4 ug/ml Tazobactam; format: functional
# Escherichia coli [7] = experiment: Antibacterial activity against Escherichia coli DH5alpha with deltaampC by agar dilution method in presence of 4 ug/ml Tazobactam; format: functional
# Escherichia coli [8] = experiment: Antibacterial activity against Escherichia coli DH5alpha expressing Klebsiella pneumoniae beta-lactamase SHV-72 by agar dilution method in presence of 4 ug/ml Tazobactam; format: functional
# [9] = substrate: CC1(C)S[C@@H]2[C@H](NC(=O)Cc3ccccc3)C(=O)N2[C@H]1C(=O)O; experiment: (§1) Activity of Klebsiella pneumoniae Beta-Lactamase SHV-1
# How it was run: (§2)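 SHV-1 or SHV-72 came from E. coli DH5α ΔampC clones grown 18 h at 37°C. Enzymes were purified by ion exchange then gel filtration, with protein measured by BCA. Km and kcat were measured by pH-stat microacidimetry, fitting complete hydrolysis time courses by nonlinear least squares, three determinations per substrate.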
# [10] = substrate: CC1(C)S[C@@H]2[C@H](NC(=O)[C@H](C(=O)O)c3ccsc3)C(=O)N2[C@H]1C(=O)O; experiment: as §1; how it was run: as §2
# [11] = substrate: CC1(C)S[C@@H]2[C@H](NC(=O)Cc3ccccc3)C(=O)N2[C@H]1C(=O)O; experiment: (§3) Ratio of Kcat to Km for Klebsiella pneumoniae Beta-Lactamase SHV-1
# How it was run: (§4)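 kcat/Km came from Km and kcat of purified enzyme, which was expressed in E. coli DH5α ΔampC and purified by ion exchange then gel filtration. Both constants were measured by computerized pH-stat microacidimetry, with complete hydrolysis progress curves fitted by nonlinear least-squares regression. Each substrate was run three times.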
# [12] = substrate: CCN1CCN(C(=O)N[C@@H](C(=O)N[C@@H]2C(=O)N3[C@@H]2SC(C)(C)[C@@H]3C(=O)O)c2ccccc2)C(=O)C1=O; experiment: as §3; how it was run: as §4
# [13] = substrate: CC1(C)S[C@@H]2[C@H](NC(=O)[C@H](C(=O)O)c3ccsc3)C(=O)N2[C@H]1C(=O)O; experiment: as §3; how it was run: as §4
# [14] = substrate: CO/N=C(\C(=O)N[C@@H]1C(=O)N2C(C(=O)O)=C(COC(C)=O)CS[C@H]12)c1csc(N)n1; experiment: (§5) Activity of Klebsiella pneumoniae Beta-Lactamase SHV-72; how it was run: as §2
# [15] = substrate: CC1(C)S[C@@H]2[C@H](NC(=O)[C@H](N)c3ccc(O)cc3)C(=O)N2[C@H]1C(=O)O; experiment: as §5; how it was run: as §2
# [16] = substrate: CC1(C)S[C@@H]2[C@H](NC(=O)Cc3ccccc3)C(=O)N2[C@H]1C(=O)O; experiment: as §5; how it was run: as §2
# [17] = substrate: CCN1CCN(C(=O)N[C@@H](C(=O)N[C@@H]2C(=O)N3[C@@H]2SC(C)(C)[C@@H]3C(=O)O)c2ccccc2)C(=O)C1=O; experiment: as §5; how it was run: as §2
# [18] = substrate: CC(C)(O/N=C(\C(=O)N[C@@H]1C(=O)N2C(C(=O)[O-])=C(C[n+]3ccccc3)CS[C@H]12)c1csc(N)n1)C(=O)O; experiment: as §5; how it was run: as §2
# [19] = substrate: CC(=O)OCC1=C(C(=O)O)N2C(=O)[C@@H](NC(=O)Cc3cccs3)[C@H]2SC1; experiment: as §5; how it was run: as §2
# [20] = substrate: CC1(C)S[C@@H]2[C@H](NC(=O)[C@H](C(=O)O)c3ccsc3)C(=O)N2[C@H]1C(=O)O; experiment: as §5; how it was run: as §2
# [21] = substrate: CC1(C)S[C@@H]2[C@H](NC(=O)[C@H](N)c3ccc(O)cc3)C(=O)N2[C@H]1C(=O)O; experiment: (§6) Ratio of Kcat to Km for Klebsiella pneumoniae Beta-Lactamase SHV-72; how it was run: as §4
# [22] = substrate: CC1(C)S[C@@H]2[C@H](NC(=O)Cc3ccccc3)C(=O)N2[C@H]1C(=O)O; experiment: as §6; how it was run: as §4
# [23] = substrate: CCN1CCN(C(=O)N[C@@H](C(=O)N[C@@H]2C(=O)N3[C@@H]2SC(C)(C)[C@@H]3C(=O)O)c2ccccc2)C(=O)C1=O; experiment: as §6; how it was run: as §4
# [24] = substrate: CC(=O)OCC1=C(C(=O)O)N2C(=O)[C@@H](NC(=O)Cc3cccs3)[C@H]2SC1; experiment: as §6; how it was run: as §4
# [25] = substrate: CC1(C)S[C@@H]2[C@H](NC(=O)[C@H](C(=O)O)c3ccsc3)C(=O)N2[C@H]1C(=O)O; experiment: as §6; how it was run: as §4
# [26] = Escherichia coli, DH5alpha, read-out: MIC
molecule,measurement,setting,value
CC(=O)OCC1=C(C(=O)O)N2C(=O)[C@@H](NC(=O)Cc3cccs3)[C@H]2SC1 [CEPHALOTHIN],MIC,Escherichia coli [1],16 µg/mL
same,MIC,Klebsiella pneumoniae [2],8 µg/mL
same,MIC,Escherichia coli [3],8 µg/mL
same,MIC,Escherichia coli [4]; [26],4 µg/mL
O=C(O)c1cn(C2CC2)c2cc(N3CCNCC3)c(F)cc2c1=O [CIPROFLOXACIN],MIC,Escherichia coli [1],≤ 0.125 µg/mL
same,MIC,Klebsiella pneumoniae [2],≤ 0.125 µg/mL
same,MIC,Escherichia coli [3],≤ 0.125 µg/mL
same,MIC,Escherichia coli [4]; [26],≤ 0.125 µg/mL
C[C@@H](O)[C@H]1C(=O)N2C(C(=O)O)=C(SCCNC=N)C[C@H]12 [IMIPENEM ANHYDROUS],MIC,Klebsiella pneumoniae [2],0.125 µg/mL
CCN1CCN(C(=O)N[C@@H](C(=O)N[C@@H]2C(=O)N3[C@@H]2SC(C)(C)[C@@H]3C(=O)O)c2ccccc2)C(=O)C1=O [PIPERACILLIN],MIC,Klebsiella pneumoniae [5],2 µM
same,MIC,Escherichia coli [6],2 µM
same,MIC,Escherichia coli [7],2 µM
same,MIC,Escherichia coli [1],64 µg/mL
same,MIC,Klebsiella pneumoniae [2],32 µg/mL
same,MIC,Escherichia coli [3],2 µg/mL
same,MIC,Escherichia coli [8],2 µM
same,MIC,Escherichia coli [4]; [26],4 µg/mL
CC1(C)S[C@@H]2[C@H](NC(=O)[C@H](C(=O)O)c3ccsc3)C(=O)N2[C@H]1C(=O)O [TICARCILLIN],MIC,Escherichia coli [1],1020 µg/mL
same,MIC,Klebsiella pneumoniae [2],512 µg/mL
same,MIC,Escherichia coli [3],4 µg/mL
same,MIC,Escherichia coli [4]; [26],8 µg/mL
COc1cc(Cc2cnc(N)nc2N)cc(OC)c1OC [TRIMETHOPRIM],MIC,Escherichia coli [1],≤ 0.125 µg/mL
same,MIC,Klebsiella pneumoniae [2],0.5 µg/mL
same,MIC,Escherichia coli [3],≤ 0.125 µg/mL
same,MIC,Escherichia coli [4]; [26],≤ 0.125 µg/mL
GENTAMICIN,MIC,Escherichia coli [1],0.25 µg/mL
same,MIC,Escherichia coli [3],< 0.125 µg/mL
same,MIC,Escherichia coli [4],0.25 µg/mL
B1,kcat,[9],1940 s⁻¹
same,Km,[10],11 µM
same,kcat/Km,[11],8.42e+07 M⁻¹ s⁻¹
same,kcat/Km,[12],6.21e+07 M⁻¹ s⁻¹
same,kcat/Km,[13],2e+07 M⁻¹ s⁻¹
B2,kcat,[14],< 0.1 s⁻¹
same,Km,[15],26 µM
same,kcat,[15],5880 s⁻¹
same,Km,[16],19 µM
same,kcat,[16],5440 s⁻¹
same,Km,[17],43 µM
same,kcat,[17],1920 s⁻¹
same,kcat,[18],< 0.1 s⁻¹
same,Km,[19],141 µM
same,kcat,[19],38 s⁻¹
same,Km,[20],36 µM
same,kcat,[20],1280 s⁻¹
same,kcat/Km,[21],2.26e+08 M⁻¹ s⁻¹
same,kcat/Km,[22],2.86e+08 M⁻¹ s⁻¹
same,kcat/Km,[23],4.46e+07 M⁻¹ s⁻¹
same,kcat/Km,[24],300000 M⁻¹ s⁻¹
same,kcat/Km,[25],3.55e+07 M⁻¹ s⁻¹

# From ChEMBL document CHEMBL1255335 (Antimicrob Agents Chemother, 2008)
